Our source for the yeast fitness values is the RNAGym collection of RNA variant scans (doi:10.1126/science.aae0568).

Variants at the floor of the assay were thinned out. A value given as a limit tells only on which side of the number the result lay.

First the molecules themselves.
B1: tRNA (parent)
chain: GUUCCGUUGGCGUAAUGGUAACGCGUCUCCCUCCUAAGGAGAAGACUGCGGGUUCGAGUCCCGUACGGAACG

The series covers variants of B1. Kind of series: yeast fitness relative to wild type (ratio to wild type); higher = fitter; tRNA-Arg(CCU), competitive growth, 37 C, YPD. In a few lines:
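Variants of the tRNA-Arg(CCU) gene were chemically synthesised with a 3% per-site mutation rate across 69 sites and placed at the native genomic locus in Saccharomyces cerevisiae. Six parallel replicates of the pooled strains were competed in YPD at 37°C for 24 hours, and gene amplicons from the start and end populations were read by 100-nucleotide paired-end sequencing. Darwinian fitness relative to wild type was derived from changes in genotype frequencies. Genotypes required ≥ 100 starting reads, and estimates < 0.5 were set to 0.5.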
For GUUCCGUUGGCGUAUUGGUAAAAAGUCUCCCUCCUAAGGAGAAGAAUGCGGGUUCGAGUCCCGUACGGAGCG [A15U C22A G23A C24A C46A A70G], the yeast fitness was ≤ 0.5.
Turning to GUUCCGUUGGCGUAUUGGUAACGGGUCUCCCUCCUAAGGAGAAGACUGCGGGUUCGAGUCCCAUACGGAACG [A15U C24G G63A], the yeast fitness is ≤ 0.5.
As for GUUCCGUUGGCGUAUUGGUAACGCGUCUCCCUCCUAAGGAGAAGACUGCGGGUUCGAGUCCCGUUCGGACCG [A15U A65U A70C], the yeast fitness is ≤ 0.5.
On to GUUCCGUUGGCGUAUUGGUAACGCGUGUCCCUCCUAAGGAGAAGACUGCGGGUUCGAGCCCCGUACGGAACG [A15U C27G U59C], for which the yeast fitness was ≤ 0.5.
The same measure for GUUCCGUUGGCGUAUUGGUAAUGCGUCUCCCUGCUAAGGAGAAGACUGCAGGUUCGAGUCCCGUACGGAACG [A15U C22U C33G G50A]: ≤ 0.5; for GUUCCGUUGGCGUAUUGGUAACGAAUCUCCCUCCUAAGGAGAAGACCGCGGCUUCGAGUCCCGUACGGAACG [A15U C24A G25A U47C G52C]: ≤ 0.5.
Consider GUUCCGUUGGCGUAUUGGUAACGCGUUUCCCUCCUAAGGAGAAGACUGUGGGUUCGAGUCCCGUACGGAACG [A15U C27U C49U], for which the yeast fitness came out at 0.655.
The same measure for GUUCCGUUGGCGUAUUGGUAACGCGUCUCCCUCCUAAGGAGAAGACUGCGGGUUCGUGUCCCGUACGGAACG [A15U A57U]: 0.666.
With GUUCCGUUGGCGUAUUGGUAACGGGUCUCCCUCCUAAGGAGAAGACUGCGGGAUCGAGUCCCGAACGGAACG [A15U C24G U53A U64A], the yeast fitness is ≤ 0.5.
In the case of GUUCCGUUGGCGUAUUGGUAAGGCGUCUCCUUCCUAAGGAGAAGACUGCGGGUUCGAGUCCCGAACGCAUCG [A15U C22G C31U U64A G68C A70U], the yeast fitness was ≤ 0.5.
Regarding GUUCCGUUGGCGUAUUGGUAAAGCGUCUCCCUCCUAAGGAGAGGACUGCGCGUUCGAGCCCUGUACGUAACG [A15U C22A A43G G51C U59C C62U G68U], the yeast fitness was ≤ 0.5.
In the case of GUUCCGUUGGCGUAUUGGUAAUGCGUCUCCCUCCUAAGGAGAACACUGCGGGUUCGAGUCCCGUACGGAACG [A15U C22U G44C], the yeast fitness is ≤ 0.5.
As for GUUCCGUUGGCGUAUUGGUAACGGGUCUCCCUCCUAAGGAGCCGACUGCGGGUUCGAGUCCCGUACGGAACG [A15U C24G A42C A43C], the yeast fitness is ≤ 0.5.
For GUUCCGUUGGCGUAUUGGUAACGCGUCUUCCUCCUAAGGAGAAGAUUGCGGGUUCGAGUCCCGUACGGAACG [A15U C29U C46U], the yeast fitness came out at 0.667.
Then GUUCCGUUGGCGUAUUGGUAACGCGUAUCCCUCCUAAGGAGAAGACUGCGGGUUCGAGUCCUGUCCGGCACG [A15U C27A C62U A65C A69C], with ≤ 0.5.
Regarding GUUCCGUUGGCGUAUUGGUAACGGGUCUCCCUCCUAAGGAGCAGACUGCGGGUUCGAGUCCCGUAAGGAACG [A15U C24G A42C C66A], the yeast fitness stood at 0.59.
Consider GUUCCGUUGGCGUAUUGGUAACGCGUCUCCCUCCUAAGGAGAAGACUGCGGGUUCGAGUCCCGUACGGAUCG [A15U A70U], for which the yeast fitness amounted to 0.836.
Then GUUCCGUUGGCGUAUUGGUAACGCGUCUCCCUCCUAAGGAGAAGACUGCGGGUUCGAGUCCCGUACGGAGCG [A15U A70G], with 0.663; and GUUCCGUUGGCGUAUUGGUAACGCGUCUCCCUCCUAAGGAGAAGACUGCGGGUUCGAGUCCCGUACGGACCG [A15U A70C], with 0.867; and GUUCCGUUGGCGUAUUGGUAACGGGUCUCUCUCCUAAGGAGAAGACUGCGGGUUCGAGUCCCGUACGGAACG [A15U C24G C30U], with 0.608.
As for GUUCCGUUGGCGUAUUGGUAAGGCGUCUCCCUCCUAAGGAGAAGACUGCGGGUUCGAGUCCCGUACGGACCG [A15U C22G A70C], the yeast fitness was ≤ 0.5.
As for GUUCCGUUGGCGUAUUGGUAAGGCGUCUCCCUCCUAAGGAGAAGACUGCGGCUUCGAGUCCCGUCCGGAACG [A15U C22G G52C A65C], the yeast fitness was ≤ 0.5.
The same measure for GUUCCGUUGGCGUAUUGGUAACGCGUUUCCCUCCUAAGGAGAAGACUCCGGGUUCGAGUCCCGUACGGGUCG [A15U C27U G48C A69G A70U]: ≤ 0.5; for GUUCCGUUGGCGUAUUGGUAACGGGUCUCCCUCCUAAGGAGAACACUGCGGGUUCGACUCCCGUACGUAACG [A15U C24G G44C G58C G68U]: ≤ 0.5; for GUUCCGUUGGCGUAUUGGUAACGAAUCUCCCUCCUAAGGAGAAGACCGCGGCUUCGAGUCCUGUAAGGACCG [A15U C24A G25A U47C G52C C62U C66A A70C]: ≤ 0.5.
In the case of GUUCCGUUGGCGUAUUGGUAACGCGUCUACCUCGUAAGGAGAAGACUGCGGGUUCGAGUCCCGUACGGAACG [A15U C29A C34G], the yeast fitness is ≤ 0.5.
As for GUUCCGUUGGCGUAUUGGUAACGCGUCUGCCUCUUAAGGAGAAGACUGCGGGUUCGAGUCCCGUAUGGAACG [A15U C29G C34U C66U], the yeast fitness is ≤ 0.5.
Then GUUCCGUUGGCGUAUUGGUAACGGGUCUCCCUCCUAAGGAGAAGACUGCGGGUUCGAGUCCCGUACGAAACG [A15U C24G G68A], with ≤ 0.5; and GUUCCGUUGGCGUAUUGGUAACGGGUCUCCCACCUAAGGAAAAGACUGCGGGUUCGAGUCCCGUACGGAACG [A15U C24G U32A G41A], with ≤ 0.5; and GUUCCGUUGGCGUAUUGGUAAGGCGUCUCCCUCCUAAGGAGAAGACUGCGGGUUCGAGUCCCGUACGGUACG [A15U C22G A69U], with 0.608.
Consider GUUCCGUUGGCGUAUUGGUAACGCGUCUUCCUCCUAAGGAGAAGACUGCGGGUUCGAGUCCCGUAAGGAACG [A15U C29U C66A], for which the yeast fitness is 0.57.
Take GUUCCGUUGGCGUAUUGGUAAGGCGUCUCCCUCCUAAGGAGAAGACUCCGGGUUCGAGUCCCCUACGGACCG [A15U C22G G48C G63C A70C]: the yeast fitness is ≤ 0.5.
With GUUCCGUUGGCGUAUUGGUAAGGCGUCUCCUUCCUAAGGAGAAGACUGCGGGUUCGCGUCCCGUACGGAACG [A15U C22G C31U A57C], the yeast fitness was ≤ 0.5.
Take GUUCCGUUGGCGUAUUGGUAACGUGUCUCCCUCCUAUGGAGAAGACUGCGGGUUCGAGUCCCGUACGGAACG [A15U C24U A37U]: the yeast fitness was ≤ 0.5.
Regarding GUUCCGUUGGCGUAUUGGUAACGCGUAUCCCUCCUAAGGAGAAGACUGCGGGUUCGAGUCCCGUACGGAACG [A15U C27A], the yeast fitness came out at 0.593.
The same measure for GUUCCGUUGGCGUAUUGGUAACGCGUUUCCCUCCUAAGGAGAAGACUGCGGGUUCGAGUCCCGUACGGAACG [A15U C27U]: 0.699.
Then GUUCCGUUGGCGUAUUGGUAACGCGUUUCCCUCCUAAGAAGAAGACUACGGGUUCGAGUCCCGUACGGAACG [A15U C27U G39A G48A], with ≤ 0.5; and GUUCCGUUGGCGUAUUGGUAACGGGUCUCCCUCCUAAGGAGAAGACUGCGGGUUCAAGUCCCGUACGGAACG [A15U C24G G56A], with ≤ 0.5.
